# Laboratory results: PubChem BioAssay AID651924 (Vanderbilt Specialized Chemistry Center, 2012)
# Calls of active or inactive are those of the source. No rule for the calls is given here.
# Molecular target: Muscarinic acetylcholine receptor M2 (Homo sapiens) (UniProt P08172)
# Assay: human M2 receptor potentiation, selectivity assay for M5 PAM project, CHO cells (AID 651924)
# Method in brief: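 Test system: CHO-K1 cells expressing human M2 muscarinic receptor with Gqi5; Timing: compound pre-incubation 1.5 min, acetylcholine stimulation 50 s, 25 °C; Probe or stimulus: acetylcholine EC20; Medium: HBSS with HEPES and probenecid, pH 7.4; Read-out basis: % of maximal acetylcholine response; Signal: calcium fluorescence with Fluo-4 AM, dye loaded 45–60 min at 37 °C.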
# Chain of Muscarinic acetylcholine receptor M2 (Homo sapiens) (P08172 whole entry, looked up): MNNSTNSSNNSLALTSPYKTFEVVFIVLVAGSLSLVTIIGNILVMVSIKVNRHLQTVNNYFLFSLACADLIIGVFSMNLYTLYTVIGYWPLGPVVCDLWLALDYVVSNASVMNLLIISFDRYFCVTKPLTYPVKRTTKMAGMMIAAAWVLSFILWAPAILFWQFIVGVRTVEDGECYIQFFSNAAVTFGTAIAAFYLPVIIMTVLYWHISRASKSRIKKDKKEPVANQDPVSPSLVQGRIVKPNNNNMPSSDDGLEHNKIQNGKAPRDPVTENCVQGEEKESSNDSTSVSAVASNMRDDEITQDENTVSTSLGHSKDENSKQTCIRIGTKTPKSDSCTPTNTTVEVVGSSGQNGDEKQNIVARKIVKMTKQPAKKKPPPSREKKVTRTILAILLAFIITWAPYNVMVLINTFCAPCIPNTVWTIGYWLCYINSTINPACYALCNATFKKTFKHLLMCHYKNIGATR
compound,measurement,value
O=C1C(=O)N(CCOc2ccccc2)c2ccc(OC(F)(F)F)cc21,outcome,inactive
